Measured values from ChEMBL document CHEMBL1153420, “Discovery of novel 1-azoniabicyclo[2.2.2]octane muscarinic acetylcholine receptor antagonists” (J Med Chem, 2009).
Active and inactive are the calls of the source. The calls are words filed in the database; no cut-off is given here.

What was measured:
[1] = target: T1, Muscarinic acetylcholine receptor M3 (Homo sapiens, UniProt P20309); test: Antagonist activity at human cloned muscarinic M3 receptor expressed in CHO cells assessed as inhibition of acetylcholine-induced calcium mobilization by FLIPR assay; assay type: functional, cell-based
Target sequence in this assay (P20309 whole entry): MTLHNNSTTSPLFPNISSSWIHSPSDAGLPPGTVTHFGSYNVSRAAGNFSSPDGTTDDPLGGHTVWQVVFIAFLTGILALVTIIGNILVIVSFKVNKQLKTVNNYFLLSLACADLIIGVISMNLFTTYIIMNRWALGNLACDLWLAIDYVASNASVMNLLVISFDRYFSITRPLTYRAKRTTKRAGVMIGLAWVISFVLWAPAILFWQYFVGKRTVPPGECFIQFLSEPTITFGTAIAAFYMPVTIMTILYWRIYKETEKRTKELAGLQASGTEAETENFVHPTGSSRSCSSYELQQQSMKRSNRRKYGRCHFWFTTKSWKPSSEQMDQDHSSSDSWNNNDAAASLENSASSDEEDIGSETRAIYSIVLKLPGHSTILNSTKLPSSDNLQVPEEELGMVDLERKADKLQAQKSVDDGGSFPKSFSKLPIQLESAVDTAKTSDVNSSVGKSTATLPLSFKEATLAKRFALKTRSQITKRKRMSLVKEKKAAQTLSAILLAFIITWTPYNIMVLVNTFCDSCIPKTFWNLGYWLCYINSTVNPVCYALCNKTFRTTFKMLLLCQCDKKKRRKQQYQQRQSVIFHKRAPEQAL

[2] = target: T1, Muscarinic acetylcholine receptor M3; test: Antagonist activity at human cloned muscarinic M3 receptor expressed in CHO cells assessed as inhibition of acetylcholine-induced calcium mobilization by single concentration kinetic based-FLIPR assay; assay type: functional, cell-based; conditions: read-out: pA2 (converted)
Target sequence in this assay (P20309 whole entry): as above

[3] = Clearance in rat plasma at 0.5 mg/kg, iv; assay type: ADME, organism-based; design: dose 0.5 mg/kg, route intravenous
Outline: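 Rats received a single intravenous dose of 0.5 mg/kg; systemic plasma clearance was reported in ml/min/kg.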

[4] = target: T2, Muscarinic acetylcholine receptor M2 (Homo sapiens, UniProt P08172); test: Antagonist activity at human cloned muscarinic M2 receptor expressed in CHO cells assessed as inhibition of acetylcholine-induced calcium mobilization by single concentration kinetic based-FLIPR assay; assay type: functional, cell-based; conditions: read-out: pA2 (converted)
T2 sequence (P08172 whole entry): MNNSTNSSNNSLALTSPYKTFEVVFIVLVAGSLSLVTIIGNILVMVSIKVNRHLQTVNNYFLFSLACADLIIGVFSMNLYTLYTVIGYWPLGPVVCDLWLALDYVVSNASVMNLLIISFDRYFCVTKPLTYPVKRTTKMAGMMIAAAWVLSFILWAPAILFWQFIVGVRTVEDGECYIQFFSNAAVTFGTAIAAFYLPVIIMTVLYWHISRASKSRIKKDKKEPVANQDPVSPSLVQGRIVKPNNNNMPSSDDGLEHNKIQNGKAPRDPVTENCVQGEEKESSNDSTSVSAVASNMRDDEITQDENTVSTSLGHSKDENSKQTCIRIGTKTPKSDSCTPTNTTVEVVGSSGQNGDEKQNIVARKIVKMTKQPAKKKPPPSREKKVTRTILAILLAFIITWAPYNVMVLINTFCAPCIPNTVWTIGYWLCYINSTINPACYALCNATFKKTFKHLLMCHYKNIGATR

Mus musculus [5] = test: Inhibition of methacholine-induced bronchoconstriction in intranasally single dosed conscious BALB/c mouse assessed as time to 50% loss of maximum protection at 0.05 ug by plethysmography; assay type: functional
Outline: (§1)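 Conscious mice dosed intranasally in 50 µL vehicle (10% DMSO), then methacholine challenge; barometric plethysmography measured enhanced pause (Penh) at times from 15 min to 96 h after dosing; duration taken as time to 50% loss of maximum protection.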

[6] = target: T1, Muscarinic acetylcholine receptor M3; test: Antagonist activity at human cloned muscarinic M3 receptor expressed in CHO cells assessed as reversible inhibition of acetylcholine-induced calcium mobilization for 90 mins measured after 180 mins of washout period by FLIPR assay; assay type: functional, cell-based
Outline: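 CHO cells expressing cloned human M3 receptors were incubated 90 min with vehicle or 1.0, 10 or 100 nM compound, then washed out for 180 min with 18 buffer changes. Cells were then stimulated with ACh, and calcium mobilization was read by FLIPR. Reversibility was judged from ACh concentration-response curves against no-drug levels.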
Target sequence in this assay (P20309 whole entry, looked up): as the sequence (P20309 whole entry) above

Mus musculus [7] = test: Inhibition of methacholine-induced bronchoconstriction in intranasally single dosed conscious BALB/c mouse by plethysmography; assay type: functional
[8] = target: T3, Muscarinic acetylcholine receptor M1 (Homo sapiens, UniProt P11229); test: Displacement of [3H]N-methyl scopolamine from human cloned muscarinic M1 receptor expressed in CHO cells coexpressing Gqi5 by scintillation proximity assay; assay type: cell-based
T3 sequence (P11229 whole entry): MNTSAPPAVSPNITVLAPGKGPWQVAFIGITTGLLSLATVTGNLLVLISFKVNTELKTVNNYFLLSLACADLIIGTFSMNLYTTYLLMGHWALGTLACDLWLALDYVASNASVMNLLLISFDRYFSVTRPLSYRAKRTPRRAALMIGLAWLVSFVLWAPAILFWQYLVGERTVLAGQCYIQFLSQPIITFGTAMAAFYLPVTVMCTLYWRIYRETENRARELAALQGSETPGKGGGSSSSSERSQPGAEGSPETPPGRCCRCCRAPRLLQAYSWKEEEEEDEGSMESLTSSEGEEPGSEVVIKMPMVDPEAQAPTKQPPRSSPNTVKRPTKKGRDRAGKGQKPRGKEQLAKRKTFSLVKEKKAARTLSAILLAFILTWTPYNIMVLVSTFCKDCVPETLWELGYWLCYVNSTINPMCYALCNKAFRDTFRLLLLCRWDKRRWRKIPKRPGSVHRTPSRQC
Outline: (§2)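 Scintillation proximity assay on membranes from CHO cells expressing human M1, M2 or M3 receptors, competing against 0.5 nM [3H]-N-methyl scopolamine; Ki reported as mean of three independent assays.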

[9] = target: T2, Muscarinic acetylcholine receptor M2; test: Displacement of [3H]N-methyl scopolamine from human cloned muscarinic M2 receptor expressed in CHO cells coexpressing Gqi5 by scintillation proximity assay; assay type: cell-based; outline: as §2
[10] = target: T3, Muscarinic acetylcholine receptor M1; test: Antagonist activity at human cloned muscarinic M1 receptor expressed in CHO cells assessed as inhibition of acetylcholine-induced calcium mobilization by single concentration kinetic based-FLIPR assay; assay type: functional, cell-based; conditions: read-out: pA2 (converted)
[11] = target: T1, Muscarinic acetylcholine receptor M3; test: Antagonist activity at human muscarinic M3 receptor assessed as offset time for 50% of carbachol-induced human bronchus contraction to return at 10 nM; assay type: functional
Outline: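 Human bronchial strips (primary, secondary or tertiary airways, obtained at autopsy) were mounted in organ baths on force-displacement transducers. Strips were preincubated 2 h with 10 nM antagonist, then given increasing carbachol to […]. Antagonist was then removed and tissue superfused with carbachol-containing buffer while tension recovery was tracked. The result is minutes to 50% reversal of blockade (off t50).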
Target sequence in this assay (P20309 whole entry, looked up): as the sequence (P20309 whole entry) above

[12] = Clearance in rat plasma at 3.5 mg/kg, iv; assay type: ADME, organism-based; design: dose 3.5 mg/kg, route intravenous
Outline: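 Systemic plasma clearance in rat after intravenous dosing.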

[13] = target: T1, Muscarinic acetylcholine receptor M3; test: Antagonist activity at human muscarinic M3 receptor assessed as inhibition of carbachol-induced bronchus contraction; assay type: functional; conditions: read-out: pA2 (converted)
Target sequence in this assay (P20309 whole entry): as the sequence (P20309 whole entry) above

[14] = target: T1, Muscarinic acetylcholine receptor M3; test: Displacement of [3H]N-methyl scopolamine from human cloned muscarinic M3 receptor expressed in CHO cells coexpressing Gqi5 by scintillation proximity assay; assay type: cell-based
Target sequence in this assay (P20309 whole entry): as the sequence (P20309 whole entry) above

Mus musculus [15] = test: Inhibition of methacholine-induced bronchoconstriction in intranasally single dosed conscious BALB/c mouse assessed as time to 50% loss of maximum protection at 0.5 ug by plethysmography; assay type: functional; outline: as §1

Compound	IC50 [1] [nM]	Kb [2] [nM]	also measured
C[N+]12CCC(C(O)(c3ccccc3)c3ccccc3)(CC1)CC2	935	–	–
OC(CC1CN2CCC1CC2)(c1ccccc1)c1ccccc1 (stereo not drawn)	145	–	–
OC(c1ccccc1)(c1ccccc1)C12CC[N+](CCCCCOc3ccccc3)(CC1)CC2	306	–	–
CC(C)(C)c1ccc(COCC[N+]23CCC(C(O)(c4ccccc4)c4ccccc4)(CC2)CC3)cc1	39	–	–
OCC[N+]12CCC(C(O)(c3ccccc3)c3ccccc3)(CC1)CC2	486	–	–
OC(c1ccccc1)(c1ccccc1)C1C[N+]2(CCc3ccccc3)CCC1CC2 (stereo not drawn)	2820	–	–
COc1ccc(C(O)(c2ccc(OC)cc2)C23CC[N+](CCOCc4ccccc4)(CC2)CC3)cc1	36	–	–
OC(c1ccccc1)(c1ccccc1)C1CC2CCN1CC2 (stereo not drawn)	6600	–	–
OC(c1cccc(F)c1)(c1cccc(F)c1)C12CC[N+](CCOCc3ccccc3)(CC1)CC2	< 10	0.251	–
CC[N+]12CCC(C(O)(c3ccccc3)c3ccccc3)(CC1)CC2	104	–	–
OC(c1ccccc1)(c1ccccc1)C1CN2CCC1CC2 (stereo not drawn)	1100	–	–
Cc1ccc(C(O)(c2ccc(C)cc2)C23CC[N+](CCOCc4ccccc4)(CC2)CC3)cc1	12	–	–
N#Cc1ccccc1COCC[N+]12CCC(C(O)(c3ccccc3)c3ccccc3)(CC1)CC2	5400	–	–
COCCC[N+]12CCC(C(O)(c3ccccc3)c3ccccc3)(CC1)CC2	829	–	–
CCC[N+]12CCC(C(O)(c3ccccc3)c3ccccc3)(CC1)CC2	208	–	–
OC(c1ccccc1)(c1ccccc1)C12CC[N+](CCOCc3ccccc3)(CC1)C2	< 10	0.398	–
CCCC[N+]12CCC(C(O)(c3ccccc3)c3ccccc3)(CC1)CC2	135	–	–
OC(c1ccccc1)(c1ccccc1)C12CC[N+](CCOCc3ccccc3)(CC1)CC2.[Br-] [UMECLIDINIUM BROMIDE]	–	–	clearance [3]: 92 mL/min/kg; Kb [4]: 0.0316 nM; Activity (Mus musculus [5]): >48 h; Activity [6]: Active; ED50 (Mus musculus [7]): 0.02 µg; Ki [8]: 0.16 nM; Ki [9]: 0.15 nM; Kb [10]: 0.316 nM; Activity [11]: 145 min
OC(c1ccccc1)(c1ccccc1)C12CC[N+](CCCCc3ccccc3)(CC1)CC2	< 10	0.501	–
OC(c1ccccc1)(c1ccccc1)C12CC[N+](CCOCc3ccccc3Br)(CC1)CC2	22	3.16	–
COc1cccc(COCC[N+]23CCC(C(O)(c4ccccc4)c4ccccc4)(CC2)CC3)c1	< 10	2	–
OC(CC1C[N+]2(CCc3ccccc3)CCC1CC2)(c1ccccc1)c1ccccc1 (stereo not drawn)	122	–	–

Compound	IC50 [1] [nM]	Kb [2] [nM]	also measured
OC(c1ccccc1)(c1ccccc1)C12CC[N+](CCCCOc3ccccc3)(CC1)CC2	9.5	10	–
OC(c1ccccc1)(c1ccccc1)C12CC[N+](CCOCc3ccc(Br)cc3)(CC1)CC2	< 10	0.0398	–
COCC[N+]12CCC(C(O)(c3ccccc3)c3ccccc3)(CC1)CC2	30	–	–
OC(c1ccccc1)(c1ccccc1)C12CC[N+](CCc3ccccc3)(CC1)CC2	87	–	–
Cc1ccccc1COCC[N+]12CCC(C(O)(c3ccccc3)c3ccccc3)(CC1)CC2	13	3.98	–
NCC[N+]12CCC(C(O)(c3ccccc3)c3ccccc3)(CC1)CC2	850	0.398	–
OC(c1ccccc1)(c1ccccc1)C12CC[N+](CCOCc3cccc(Br)c3)(CC1)CC2	< 10	0.126	–
OC(c1ccccc1)(c1ccccc1)C12CC[N+](CCOc3ccccc3)(CC1)CC2	< 10	0.794	–
N#Cc1ccc(COCC[N+]23CCC(C(O)(c4ccccc4)c4ccccc4)(CC2)CC3)cc1	< 10	0.398	–
OC(c1ccccc1)(c1ccccc1)C12CC[N+](CCOCc3ccc(F)cc3)(CC1)CC2	< 10	0.0794	–
OC(c1ccccc1)(c1ccccc1)C12CC[N+](CCOCc3ccc(Cl)cc3)(CC1)CC2	< 10	0.0631	–
Cc1ccc(COCC[N+]23CCC(C(O)(c4ccccc4)c4ccccc4)(CC2)CC3)cc1	< 10	0.0398	–
OC(c1ccccc1)(c1ccccc1)C12CC[N+](CC3CC3)(CC1)CC2	1960	–	–
OC(c1ccccc1)(c1ccccc1)C12CC[N+](CCOCc3cccc(F)c3)(CC1)CC2	< 10	0.0251	–
N#CC(c1ccccc1)(c1ccccc1)C12CC[N+](CCOCc3ccccc3)(CC1)C2	< 10	0.501	–
Cc1cccc(COCC[N+]23CCC(C(O)(c4ccccc4)c4ccccc4)(CC2)CC3)c1	< 10	0.1	–
COc1cccc(C(O)(c2cccc(OC)c2)C23CC[N+](CCOCc4ccccc4)(CC2)CC3)c1	17	–	–
OC(c1ccccc1)(c1ccccc1)C12CC[N+](CCCOc3ccccc3)(CC1)CC2.[Br-]	< 10	–	Kb [4]: 1.26 nM; clearance [12]: 37 mL/min/kg; Kb [13]: 1.26 nM; Ki [14]: 0.13 nM; Activity [6]: inactive; ED50 (Mus musculus [7]): 0.08 µg; Activity (Mus musculus [15]): 34 h; Ki [8]: 0.64 nM; Ki [9]: 0.94 nM; Kb [10]: 3.16 nM; Activity [11]: 57 min
OC(c1ccc(F)cc1)(c1ccc(F)cc1)C12CC[N+](CCOCc3ccccc3)(CC1)CC2	< 10	0.0631	–
OCCC[N+]12CCC(C(O)(c3ccccc3)c3ccccc3)(CC1)CC2	29500	–	–
OC(c1ccccc1)(c1ccccc1)C12CC[N+](CCOCc3ccccc3F)(CC1)CC2	< 10	0.0398	–
OC(c1ccccc1)(c1ccccc1)C12CCN(CC1)CC2	1070	–	–
